According to ChEMBL document CHEMBL1649147, “Antistaphylococcal activity of dihydrophthalazine antifolates, a family of novel antibacterial drugs” (2009):
Values after ≈ are worked out from the molar mass of the structure shown.

Experiments:
[1] = tested on: Staphylococcus epidermidis; assay: Antibacterial activity against methicillin-resistant coagulase-negative Staphylococcus epidermidis 074 by broth macrodilution method; format: functional
Staphylococcus aureus [2] = assay: Antibacterial activity against Tmp-susceptible Staphylococcus aureus by agar dilution method; format: functional
Procedure, shortened: (§1)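 MICs by agar dilution on Mueller-Hinton agar following CLSI guidelines. S. aureus ATCC 29213 and E. faecalis ATCC 29212 were run as quality controls with each set, and test-strain MICs were kept only if control MICs fell within acceptable ranges.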

[3] = tested on: Staphylococcus epidermidis; assay: Antibacterial activity against methicillin-susceptible coagulase-negative Staphylococcus epidermidis 051 after 50 passages by agar dilution method; format: functional
Procedure, shortened: (§2)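 Daily serial passage for up to 50 days at 35°C for 24 h in 1 ml MHB. Each transfer used 10 µl from the tube nearest the MIC (1–2 dilutions below) with the same turbidity as the drug-free control. MICs were measured by agar dilution, with changes given as log2 steps.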

Staphylococcus aureus [4] = assay: Antibacterial activity against Tmp-susceptible coagulase-negative Staphylococcus aureus by agar dilution method; format: functional; procedure, shortened: as §1
Staphylococcus aureus [5] = assay: Antibacterial activity against methicillin-resistant Staphylococcus aureus by agar dilution method; format: functional
Procedure, shortened: (§3)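 Agar dilution on Mueller-Hinton agar per CLSI guidelines. S. aureus ATCC 29213 and E. faecalis ATCC 29212 were run with each set, and test MICs were accepted only when the control strains fell within acceptable ranges.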

Staphylococcus aureus [6] = assay: Antibacterial activity against methicillin-susceptible Staphylococcus aureus by agar dilution method; format: functional; procedure, shortened: as §3
Staphylococcus aureus [7] = assay: Antibacterial activity against methicillin-resistant Staphylococcus aureus ATCC 43300 after 50 passages by agar dilution method; format: functional; details: ATCC43300
Procedure, shortened: (§4)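 Serial passage under drug. Inoculum was ~1 × 10^6 CFU/ml from overnight MHA growth, in 1 ml MHB at 35°C for 24 h. Drug ranged from 4 log2 steps above to 3 log2 steps below the MIC. […] MIC change is given as log2 steps.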

[8] = tested on: Staphylococcus epidermidis; assay: Antibacterial activity against methicillin-susceptible coagulase-negative Staphylococcus epidermidis 051 by broth macrodilution method; format: functional
[9] = tested on: Staphylococcus epidermidis; assay: Antibacterial activity against methicillin-resistant, Linezolid non-susceptible coagulase-negative Staphylococcus epidermidis 345 after 50 passages by agar dilution method; format: functional; procedure, shortened: as §2
[10] = tested on: Staphylococcus epidermidis; assay: Antibacterial activity against methicillin-susceptible coagulase-negative Staphylococcus epidermidis 057 after 50 passages by agar dilution method; format: functional; procedure, shortened: as §2
[11] = tested on: Staphylococcus epidermidis; assay: Antibacterial activity against methicillin-susceptible coagulase-negative Staphylococcus epidermidis 057 by broth macrodilution method; format: functional
Staphylococcus aureus [12] = assay: Antibacterial activity against Tmp-resistant Staphylococcus aureus by agar dilution method; format: functional; procedure, shortened: as §1
Staphylococcus aureus [13] = assay: Antibacterial activity against methicillin-resistant Staphylococcus aureus 145 after 50 passages by agar dilution method; format: functional; procedure, shortened: as §4
[14] = tested on: Staphylococcus epidermidis; assay: Antibacterial activity against methicillin-resistant, vancomycin-intermediate coagulase-negative Staphylococcus epidermidis 225 by agar dilution method; format: functional; procedure, shortened: as §3
[15] = tested on: Staphylococcus epidermidis; assay: Antibacterial activity against methicillin-resistant coagulase-negative Staphylococcus epidermidis 197 after 50 passages by agar dilution method; format: functional; procedure, shortened: as §2
[16] = tested on: coagulase-negative staphylococci; assay: Antibacterial activity against Tmp-resistant coagulase-negative staphylococci by agar dilution method
[17] = tested on: coagulase-negative staphylococci; assay: Antibacterial activity against methicillin-susceptible coagulase-negative staphylococci by agar dilution method
[18] = tested on: Staphylococcus epidermidis; assay: Antibacterial activity against methicillin-resistant, vancomycin-intermediate coagulase-negative Staphylococcus epidermidis 225 after 50 passages by agar dilution method; format: functional
Procedure, shortened: (§5)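 Daily serial passage for up to 50 days at 35°C for 24 h in 1 ml MHB. […] Each transfer used 10 µl from the tube nearest the MIC (1–2 dilutions below) with the same turbidity as the drug-free control. […] MICs were measured by agar dilution, with changes given as log2 steps.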

Staphylococcus aureus [19] = assay: Antibacterial activity against methicillin-susceptible Staphylococcus aureus ATCC 29213 after 50 passages by agar dilution method; format: functional; details: ATCC29213; procedure, shortened: as §5
[20] = tested on: Staphylococcus epidermidis; assay: Antibacterial activity against methicillin-resistant coagulase-negative Staphylococcus epidermidis 197 by broth macrodilution method; format: functional
[21] = tested on: coagulase-negative staphylococci; assay: Antibacterial activity against methicillin-resistant coagulase-negative staphylococci by agar dilution method
[22] = tested on: Staphylococcus epidermidis; assay: Antibacterial activity against methicillin-resistant coagulase-negative Staphylococcus epidermidis 225 by broth macrodilution method; format: functional
Staphylococcus aureus [23] = assay: Antibacterial activity against methicillin-susceptible, vancomycin-intermediate Staphylococcus aureus 505 after 50 passages by agar dilution method; format: functional; procedure, shortened: as §5
[24] = tested on: Staphylococcus epidermidis; assay: Antibacterial activity against methicillin-resistant, Linezolid non-susceptible coagulase-negative Staphylococcus epidermidis 345 by agar dilution method; format: functional
Staphylococcus aureus [25] = assay: Antibacterial activity against methicillin-resistant and vancomycin-resistant Staphylococcus aureus VRS1 after 50 passages by agar dilution method; format: functional; procedure, shortened: as §5
[26] = tested on: coagulase-negative staphylococci; assay: Antibacterial activity against Tmp-susceptible coagulase-negative staphylococci by agar dilution method
[27] = tested on: Staphylococcus epidermidis; assay: Antibacterial activity against methicillin-resistant coagulase-negative Staphylococcus epidermidis 345 by broth macrodilution method; format: functional
Staphylococcus aureus [28] = assay: Antibacterial activity against methicillin-susceptible, vancomycin-intermediate Staphylococcus aureus 505 by broth macrodilution method; format: functional
Staphylococcus aureus [29] = assay: Antibacterial activity against vancomycin-resistant Staphylococcus aureus VRS1 by broth macrodilution method; format: functional
Procedure, shortened: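 Michigan VRSA strain, one of 12 staphylococci later used in time-kill studies. MIC was determined by broth macrodilution and reported in μg/ml.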

Staphylococcus aureus [30] = assay: Antibacterial activity against methicillin-resistant and vancomycin-resistant Staphylococcus aureus VRS1 by agar dilution method; format: functional; procedure, shortened: as §3
Staphylococcus aureus [31] = assay: Antibacterial activity against methicillin-resistant Staphylococcus aureus ATCC 43300 by broth macrodilution method; format: functional; details: ATCC43300
Staphylococcus aureus [32] = assay: Antibacterial activity against methicillin-susceptible Staphylococcus aureus 505 by broth macrodilution method; format: functional
Staphylococcus aureus [33] = assay: Antibacterial activity against methicillin-resistant Staphylococcus aureus 507 by broth macrodilution method; format: functional
Staphylococcus aureus [34] = assay: Antibacterial activity against methicillin-resistant Staphylococcus aureus 145 by broth macrodilution method; format: functional
Staphylococcus aureus [35] = assay: Antibacterial activity against methicillin-susceptible Staphylococcus aureus ATCC 29213 by broth macrodilution method; format: functional; details: ATCC29213

CC(=O)NC[C@H]1CN(c2ccc(N3CCOCC3)c(F)c2)C(=O)O1 [LINEZOLID]
MIC [1]: 1 µg/mL (≈ 2.96 µM) | MIC50 (Staphylococcus aureus [2]): 2 µg/mL (≈ 5.93 µM) | MIC90 (Staphylococcus aureus [2]): 2 µg/mL (≈ 5.93 µM) | MIC [3]: 128 µg/mL (≈ 379 µM) | MIC (Staphylococcus aureus [4]): 1 µg/mL (≈ 2.96 µM) | MIC50 (Staphylococcus aureus [5]): 2 µg/mL (≈ 5.93 µM) | MIC90 (Staphylococcus aureus [5]): 2 µg/mL (≈ 5.93 µM) | MIC50 (Staphylococcus aureus [6]): 2 µg/mL (≈ 5.93 µM) | MIC90 (Staphylococcus aureus [6]): 2 µg/mL (≈ 5.93 µM) | MIC (Staphylococcus aureus [7]): 64 µg/mL (≈ 190 µM) | MIC [8]: 2 µg/mL (≈ 5.93 µM) | MIC [9]: 128 µg/mL (≈ 379 µM) | MIC [10]: 64 µg/mL (≈ 190 µM) | MIC [11]: 2 µg/mL (≈ 5.93 µM) | MIC (Staphylococcus aureus [12]): 1 µg/mL (≈ 2.96 µM) | MIC50 (Staphylococcus aureus [12]): 1 µg/mL (≈ 2.96 µM) | MIC90 (Staphylococcus aureus [12]): 2 µg/mL (≈ 5.93 µM) | MIC (Staphylococcus aureus [13]): 16 µg/mL (≈ 47.4 µM) | MIC [14]: 2 µg/mL (≈ 5.93 µM) | MIC [15]: 32 µg/mL (≈ 94.9 µM) | MIC50 [16]: 1 µg/mL (≈ 2.96 µM) | MIC90 [16]: 2 µg/mL (≈ 5.93 µM) | MIC [17]: 1 µg/mL (≈ 2.96 µM) | MIC90 [17]: 2 µg/mL (≈ 5.93 µM) | MIC [18]: 16 µg/mL (≈ 47.4 µM) | MIC (Staphylococcus aureus [19]): 16 µg/mL (≈ 47.4 µM) | MIC [20]: 2 µg/mL (≈ 5.93 µM) | MIC50 [21]: 1 µg/mL (≈ 2.96 µM) | MIC90 [21]: 2 µg/mL (≈ 5.93 µM) | MIC [22]: 2 µg/mL (≈ 5.93 µM) | MIC (Staphylococcus aureus [23]): 16 µg/mL (≈ 47.4 µM) | MIC [24]: 32 µg/mL (≈ 94.9 µM) | MIC (Staphylococcus aureus [25]): 32 µg/mL (≈ 94.9 µM) | MIC50 [26]: 1 µg/mL (≈ 2.96 µM) | MIC90 [26]: 2 µg/mL (≈ 5.93 µM) | MIC [27]: 64 µg/mL (≈ 190 µM)

CN(C)c1ccc(O)c2c1C[C@H]1C[C@H]3[C@H](N(C)C)C(O)=C(C(N)=O)C(=O)[C@@]3(O)C(O)=C1C2=O [MINOCYCLINE]
MIC [1]: 0.25 µg/mL (≈ 0.546 µM) | MIC50 (Staphylococcus aureus [2]): 0.125 µg/mL (≈ 0.273 µM) | MIC90 (Staphylococcus aureus [2]): 0.25 µg/mL (≈ 0.546 µM) | MIC [3]: 4 µg/mL (≈ 8.74 µM) | MIC (Staphylococcus aureus [4]): 0.06 µg/mL (≈ 0.131 µM) | MIC50 (Staphylococcus aureus [5]): 0.125 µg/mL (≈ 0.273 µM) | MIC90 (Staphylococcus aureus [5]): 2 µg/mL (≈ 4.37 µM) | MIC50 (Staphylococcus aureus [6]): 0.125 µg/mL (≈ 0.273 µM) | MIC90 (Staphylococcus aureus [6]): 0.25 µg/mL (≈ 0.546 µM) | MIC (Staphylococcus aureus [7]): 1 µg/mL (≈ 2.19 µM) | MIC [8]: 0.125 µg/mL (≈ 0.273 µM) | MIC [9]: 1 µg/mL (≈ 2.19 µM) | MIC [10]: 2 µg/mL (≈ 4.37 µM) | MIC [11]: 0.5 µg/mL (≈ 1.09 µM) | MIC (Staphylococcus aureus [28]): 0.125 µg/mL (≈ 0.273 µM) | MIC50 (Staphylococcus aureus [12]): 0.25 µg/mL (≈ 0.546 µM) | MIC90 (Staphylococcus aureus [12]): 8 µg/mL (≈ 17.5 µM) | MIC (Staphylococcus aureus [13]): 8 µg/mL (≈ 17.5 µM) | MIC [14]: 0.125 µg/mL (≈ 0.273 µM) | MIC [15]: 2 µg/mL (≈ 4.37 µM) | MIC (Staphylococcus aureus [29]): 1 µg/mL (≈ 2.19 µM) | MIC50 [16]: 0.5 µg/mL (≈ 1.09 µM) | MIC90 [16]: 0.5 µg/mL (≈ 1.09 µM) | MIC [17]: 0.125 µg/mL (≈ 0.273 µM) | MIC90 [17]: 0.5 µg/mL (≈ 1.09 µM) | MIC (Staphylococcus aureus [30]): 0.5 µg/mL (≈ 1.09 µM) | MIC [18]: 1 µg/mL (≈ 2.19 µM) | MIC (Staphylococcus aureus [19]): 2 µg/mL (≈ 4.37 µM) | MIC [20]: 0.125 µg/mL (≈ 0.273 µM) | MIC50 [21]: 0.25 µg/mL (≈ 0.546 µM) | MIC90 [21]: 1 µg/mL (≈ 2.19 µM) | MIC (Staphylococcus aureus [31]): 0.125 µg/mL (≈ 0.273 µM) | MIC [22]: 0.125 µg/mL (≈ 0.273 µM) | MIC (Staphylococcus aureus [23]): 1 µg/mL (≈ 2.19 µM) | MIC [24]: 0.5 µg/mL (≈ 1.09 µM) | MIC (Staphylococcus aureus [25]): 2 µg/mL (≈ 4.37 µM) | MIC (Staphylococcus aureus [32]): 0.125 µg/mL (≈ 0.273 µM) | MIC (Staphylococcus aureus [33]): 2 µg/mL (≈ 4.37 µM) | MIC (Staphylococcus aureus [34]): 4 µg/mL (≈ 8.74 µM) | MIC50 [26]: 0.125 µg/mL (≈ 0.273 µM) | MIC90 [26]: 1 µg/mL (≈ 2.19 µM) | MIC (Staphylococcus aureus [35]): 0.125 µg/mL (≈ 0.273 µM) | MIC [27]: 0.25 µg/mL (≈ 0.546 µM)
